pIC50: −log10 of the molar value.
Experiments:
[1] = Growth inhibition of human Hs683 cells after 72 hrs by MTT assay; type: functional, cell-based; conditions: Hs 683, 72 h
Summary of the method: (§1)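 Cells seeded at 10 000 to 40 000 cells/mL (cell-type dependent) and allowed 24 h to plate, then grown 72 h with or without compound. Culture in RPMI with 10% heat-inactivated FCS, 4 mM glutamine, gentamicin and penicillin-streptomycin. Living cells reduce MTT to formazan, read at 570 nm against a 630 nm reference. IC50 reported as mean ± SD.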

B16-F10 = assay: Growth inhibition of mouse B16F10 cells after 72 hrs by MTT assay; type: functional, cell-based; conditions: B16-F10, 72 h; summary of the method: as §1
[2] = Growth inhibition of human U373 cells after 72 hrs by MTT assay; type: functional, cell-based, U-373MG ATCC; conditions: U373 MG; summary of the method: as §1
CT26 = assay: Growth inhibition of mouse CT26 cells after 72 hrs by MTT assay; type: functional, cell-based; conditions: CT26, 72 h; summary of the method: as §1
MCF7 = assay: Growth inhibition of human MCF7 cells after 72 hrs by MTT assay; type: functional, cell-based; conditions: MCF7, 72 h; summary of the method: as §1
A549 = assay: Growth inhibition of human A549 cells after 72 hrs by MTT assay; type: functional, cell-based; conditions: A549, 72 h; summary of the method: as §1

SMILES | pIC50 [1] | pIC50 (B16-F10) | pIC50 [2] | pIC50 (CT26) | pIC50 (MCF7) | pIC50 (A549)
C[C@]12CC[C@H](OS(=O)(=O)O)C[C@H]1CC[C@@H]1[C@@H]2CC[C@]2(C)[C@@H](c3ccc(=O)oc3)[C@@H](O)C[C@]12O | 6.75 | < 5.00 | 6.28 | < 5.00 | 5.48 | 6.33
C[C@]12CC[C@H]3[C@@H](CC[C@]4(O)C[C@@H](OS(=O)(=O)O)CC[C@]34CO)[C@@]1(O)CC[C@@H]2c1ccc(=O)oc1 | 7.30 | < 5.00 | 6.49 | < 5.00 | 6.92 | 7.10
C[C@]12CC[C@H](OS(=O)(=O)O)C[C@@]1(O)CC[C@@H]1[C@@H]2CC[C@]2(C)[C@@H](c3ccc(=O)oc3)CC[C@]12O | 8.15 | < 5.00 | 7.29 | < 5.00 | 5.80 | 7.44
C[C@@H]1O[C@@H](O[C@H]2CC[C@]3(C=O)[C@H]4CC[C@]5(C)[C@@H](c6ccc(=O)oc6)CC[C@]5(O)[C@@H]4CC[C@]3(O)C2)[C@H](O)[C@H](O)[C@H]1O[C@@H]1O[C@H](CO)[C@@H](O)[C@H](O)[C@H]1O [HELLEBRIN] | 8.15 | < 5.00 | 7.31 | < 5.00 | 7.09 | 7.80
CC(=O)O[C@H]1C[C@]2(O)[C@@H]3CC[C@@H]4C[C@@H](O)CC[C@]4(C)[C@H]3[C@H](O)C(=O)[C@]2(C)[C@H]1c1ccc(=O)oc1 | 6.34 | < 5.00 | 6.06 | < 5.00 | 5.65 | 5.87
C[C@]12CC[C@H]3[C@@H](CC[C@]4(O)C[C@@H](OS(=O)(=O)O)CC[C@]34C=O)[C@@]1(O)CC[C@@H]2c1ccc(=O)oc1 | 7.01 | < 5.00 | 6.40 | < 5.00 | 6.29 | 7.35
C[C@]12CC[C@H]3[C@@H](CC[C@@H]4C[C@@H](OS(=O)(=O)O)CC[C@@]43CO)[C@@]1(O)CC[C@@H]2c1ccc(=O)oc1 | 7.09 | < 5.00 | 7.92 | < 5.00 | 6.82 | 8.30

Reference: ChEMBL document CHEMBL1157108, “Rapid structural identification of cytotoxic bufadienolide sulfates in toad venom from Bufo melanosticus by LC-DAD-MS(n) and LC-SPE-NMR” (J Nat Prod, 2010)
